PMC4651821 (Clinical & experimental metastasis, 2015)
Read-outs that look alike come from different tables or passages of the source.

How the values were obtained:
FAK [1] = molecular target: T1, FAK (Homo sapiens, UniProt Q05397); assay: FAK Omnia Kinase Assay; conditions: read-out: biochemical IC50 for FAK inhibition
Procedure, shortened: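 GST-tagged full-length FAK phosphorylated a sulfonamido-oxine (SOX)-containing peptide substrate, read by chelation-enhanced fluorescence (Omnia). Test compound was run as an 11-point threefold serial dilution at final 0.17–10,000 nM or 0.12–7250 nM, in triplicate. IC50 was derived from the curves.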

FAK [2] = molecular target: T1, FAK; assay: Kinase Profiling System with ADP-Glo Kinase Assay, 192 kinases; assay type: biochemical; conditions: OXA-11 concentration of 100 nM
FAK [3] = molecular target: T1, FAK; assay: Cell-based kinase assay in cell lysates
PYK2 = PYK2 (Homo sapiens, UniProt Q14289); assay: Cell-based kinase assay in cell lysates
Sequence of PYK2 (Q14289 whole entry): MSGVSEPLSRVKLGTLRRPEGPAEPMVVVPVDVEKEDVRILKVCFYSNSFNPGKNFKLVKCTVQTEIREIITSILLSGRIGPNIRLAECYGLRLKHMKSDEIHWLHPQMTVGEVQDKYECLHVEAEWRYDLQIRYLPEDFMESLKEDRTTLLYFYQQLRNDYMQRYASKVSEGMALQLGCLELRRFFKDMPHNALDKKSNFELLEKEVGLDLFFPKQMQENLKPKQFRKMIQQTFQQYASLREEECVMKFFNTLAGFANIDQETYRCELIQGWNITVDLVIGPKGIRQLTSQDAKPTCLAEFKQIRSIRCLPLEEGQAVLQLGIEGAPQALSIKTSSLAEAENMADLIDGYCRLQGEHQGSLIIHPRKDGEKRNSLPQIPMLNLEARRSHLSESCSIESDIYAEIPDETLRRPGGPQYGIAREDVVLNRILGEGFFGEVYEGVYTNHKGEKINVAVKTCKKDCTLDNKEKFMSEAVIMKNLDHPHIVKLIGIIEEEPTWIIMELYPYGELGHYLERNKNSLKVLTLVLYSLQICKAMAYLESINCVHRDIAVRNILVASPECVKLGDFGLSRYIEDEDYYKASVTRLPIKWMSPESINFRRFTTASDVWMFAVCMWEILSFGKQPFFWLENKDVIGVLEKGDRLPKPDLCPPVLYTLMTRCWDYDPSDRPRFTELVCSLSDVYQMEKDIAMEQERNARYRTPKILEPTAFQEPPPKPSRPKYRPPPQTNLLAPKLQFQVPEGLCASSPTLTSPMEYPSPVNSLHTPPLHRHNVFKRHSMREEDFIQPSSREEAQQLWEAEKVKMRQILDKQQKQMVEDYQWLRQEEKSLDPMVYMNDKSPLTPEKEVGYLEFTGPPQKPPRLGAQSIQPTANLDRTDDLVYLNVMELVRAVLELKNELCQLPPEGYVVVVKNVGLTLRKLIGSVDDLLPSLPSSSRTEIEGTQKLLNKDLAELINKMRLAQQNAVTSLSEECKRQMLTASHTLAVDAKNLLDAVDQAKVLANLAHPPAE

Insulin receptor = Insulin receptor (Homo sapiens, UniProt P06213); assay: Cell-based kinase assay in cell lysates
Sequence of Insulin receptor (P06213 763-1382 limits assumed): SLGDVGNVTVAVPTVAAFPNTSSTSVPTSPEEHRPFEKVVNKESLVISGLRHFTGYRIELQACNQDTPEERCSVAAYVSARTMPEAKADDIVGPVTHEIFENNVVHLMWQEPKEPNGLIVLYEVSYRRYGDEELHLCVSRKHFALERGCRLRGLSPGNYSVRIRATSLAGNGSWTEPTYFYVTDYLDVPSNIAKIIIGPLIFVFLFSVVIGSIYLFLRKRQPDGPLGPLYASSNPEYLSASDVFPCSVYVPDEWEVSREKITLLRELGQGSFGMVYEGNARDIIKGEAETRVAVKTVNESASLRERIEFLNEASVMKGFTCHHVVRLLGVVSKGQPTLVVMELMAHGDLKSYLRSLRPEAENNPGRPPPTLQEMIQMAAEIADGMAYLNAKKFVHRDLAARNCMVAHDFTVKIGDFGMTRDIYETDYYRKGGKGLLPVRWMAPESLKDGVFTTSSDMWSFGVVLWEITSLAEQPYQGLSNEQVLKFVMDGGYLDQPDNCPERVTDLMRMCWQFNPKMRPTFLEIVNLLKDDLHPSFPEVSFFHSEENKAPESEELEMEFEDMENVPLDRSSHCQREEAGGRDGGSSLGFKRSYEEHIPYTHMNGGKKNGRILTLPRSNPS
Sequence of Insulin receptor (P06213 28-758 partner limits assumed): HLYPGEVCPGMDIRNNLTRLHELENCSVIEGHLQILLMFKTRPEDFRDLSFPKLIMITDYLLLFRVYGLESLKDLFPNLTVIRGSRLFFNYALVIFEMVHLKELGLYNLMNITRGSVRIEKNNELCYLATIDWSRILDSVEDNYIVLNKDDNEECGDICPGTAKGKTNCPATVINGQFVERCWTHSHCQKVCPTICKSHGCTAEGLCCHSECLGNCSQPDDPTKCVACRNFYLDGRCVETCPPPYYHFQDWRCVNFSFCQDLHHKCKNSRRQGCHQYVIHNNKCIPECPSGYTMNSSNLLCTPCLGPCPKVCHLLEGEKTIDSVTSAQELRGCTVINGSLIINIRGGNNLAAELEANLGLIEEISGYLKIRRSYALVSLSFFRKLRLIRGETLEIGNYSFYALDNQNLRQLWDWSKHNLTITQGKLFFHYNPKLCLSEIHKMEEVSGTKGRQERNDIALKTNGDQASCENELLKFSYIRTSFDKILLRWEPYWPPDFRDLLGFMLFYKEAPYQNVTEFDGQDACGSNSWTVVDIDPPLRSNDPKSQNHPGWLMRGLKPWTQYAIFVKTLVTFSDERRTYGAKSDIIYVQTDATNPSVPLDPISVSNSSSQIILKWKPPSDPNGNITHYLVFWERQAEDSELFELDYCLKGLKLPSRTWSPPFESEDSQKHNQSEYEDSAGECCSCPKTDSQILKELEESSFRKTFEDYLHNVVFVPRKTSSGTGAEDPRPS

SRC = SRC (Homo sapiens, UniProt P12931); assay: Cell-based kinase assay in cell lysates
Sequence of SRC (P12931 whole entry): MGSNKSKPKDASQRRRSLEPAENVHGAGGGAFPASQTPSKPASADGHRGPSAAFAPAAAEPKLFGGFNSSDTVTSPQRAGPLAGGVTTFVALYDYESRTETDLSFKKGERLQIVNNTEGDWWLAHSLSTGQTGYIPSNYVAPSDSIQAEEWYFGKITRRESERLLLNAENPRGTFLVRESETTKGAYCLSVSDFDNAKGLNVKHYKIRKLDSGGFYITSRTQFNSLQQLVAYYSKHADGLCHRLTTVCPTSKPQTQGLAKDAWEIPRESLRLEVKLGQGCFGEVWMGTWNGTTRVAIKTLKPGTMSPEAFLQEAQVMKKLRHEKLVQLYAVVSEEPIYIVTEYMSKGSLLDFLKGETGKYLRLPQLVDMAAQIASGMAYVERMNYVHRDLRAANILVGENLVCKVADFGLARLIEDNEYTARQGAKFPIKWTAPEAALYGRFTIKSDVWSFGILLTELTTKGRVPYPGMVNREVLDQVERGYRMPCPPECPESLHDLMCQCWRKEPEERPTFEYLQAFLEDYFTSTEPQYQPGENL

FAK [4] = molecular target: FAK (Mus musculus, UniProt P34152); assay: Cellular mechanistic FAK inhibition, 4T1 cell lysates; assay type: cell-based; conditions: read-out: OXA-11 IC50 (nM) for FAK, 4T1 mammary carcinoma cells
Sequence of FAK (Mus musculus, UniProt P34152) (P34152 whole entry): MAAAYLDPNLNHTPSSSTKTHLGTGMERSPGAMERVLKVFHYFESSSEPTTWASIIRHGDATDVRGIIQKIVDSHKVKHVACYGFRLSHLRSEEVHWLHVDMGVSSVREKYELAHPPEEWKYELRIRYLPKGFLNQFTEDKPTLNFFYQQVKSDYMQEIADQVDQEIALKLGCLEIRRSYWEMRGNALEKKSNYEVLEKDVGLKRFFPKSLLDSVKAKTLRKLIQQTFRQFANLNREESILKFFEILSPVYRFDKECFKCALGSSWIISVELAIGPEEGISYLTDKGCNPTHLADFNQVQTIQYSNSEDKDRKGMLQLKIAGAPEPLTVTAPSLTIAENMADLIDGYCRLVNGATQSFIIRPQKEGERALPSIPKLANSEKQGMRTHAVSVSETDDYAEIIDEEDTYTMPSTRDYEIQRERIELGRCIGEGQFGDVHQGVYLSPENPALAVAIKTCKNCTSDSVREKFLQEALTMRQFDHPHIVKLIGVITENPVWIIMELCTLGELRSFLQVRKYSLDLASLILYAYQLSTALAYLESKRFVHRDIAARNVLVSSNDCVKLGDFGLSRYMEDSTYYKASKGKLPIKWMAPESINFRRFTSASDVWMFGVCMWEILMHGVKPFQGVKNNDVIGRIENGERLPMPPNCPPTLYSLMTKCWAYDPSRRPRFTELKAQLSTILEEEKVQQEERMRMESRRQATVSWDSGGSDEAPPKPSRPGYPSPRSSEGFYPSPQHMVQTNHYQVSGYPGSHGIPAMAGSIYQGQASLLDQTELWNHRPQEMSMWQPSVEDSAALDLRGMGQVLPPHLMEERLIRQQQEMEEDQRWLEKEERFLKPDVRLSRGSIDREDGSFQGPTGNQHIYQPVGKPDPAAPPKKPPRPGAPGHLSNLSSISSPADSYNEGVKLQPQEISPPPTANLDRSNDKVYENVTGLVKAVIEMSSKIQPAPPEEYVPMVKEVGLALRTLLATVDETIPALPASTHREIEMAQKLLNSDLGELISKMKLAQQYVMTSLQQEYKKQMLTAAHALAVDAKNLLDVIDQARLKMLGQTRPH

FAK [5] = molecular target: FAK (Rattus norvegicus, UniProt O35346); assay: Cellular mechanistic FAK inhibition, RMC cell lysates; assay type: cell-based; conditions: read-out: OXA-11 IC50 (nM) for FAK, RMC kidney mesangial cells
FAK [6] = molecular target: T1, FAK; assay: Cellular mechanistic FAK inhibition, MDA-MB-361 cell lysates; assay type: cell-based; conditions: read-out: OXA-11 IC50 (nM) for FAK, MDA-MB-361 breast adenocarcinoma metastasis cells
FAK [7] = assay: Cellular mechanistic FAK inhibition, MDCK cell lysates; assay type: cell-based; conditions: read-out: OXA-11 IC50 (nM) for FAK, Dog, MDCK kidney epithelial cells
FAK [8] = assay: Cellular mechanistic FAK inhibition, CMMT cell lysates; assay type: cell-based; conditions: read-out: OXA-11 IC50 (nM) for FAK, Monkey, CMMT mammary gland epithelial cells
pFAK [Y397] [9] = molecular target: T2, pFAK [Y397] (Homo sapiens, UniProt Q05397); assay: pFAK [Y397] sandwich ELISA in IGROV1 cells; assay type: cell-based; conditions: read-out: IC50 of pFAK [Y397] inhibition; IGROV1 ovarian cancer cells in vitro
TOV21G cells [10] = assay: Apoptosis, caspase 3/7 activity; assay type: cell-based, human; conditions: read-out: EC50 promotion of apoptosis, 3-D culture
IGROV1 cells [11] = assay: Apoptosis, caspase 3/7 activity; assay type: cell-based, human; conditions: read-out: EC50 promotion of apoptosis, 3-D culture
TOV21G tumors [12] = assay: Tumor growth inhibition, TOV21G xenografts in nude mice; assay type: in vivo, mouse
Procedure, shortened: (§1)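 TOV21G or MDA-MB-361 cells were implanted subcutaneously in athymic nude mice and grown to a standardized size (n = 8 per group). Test compound was given daily by gavage at 20–120 mg/kg for 3 weeks. Tumor size was measured and body weight recorded during treatment.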

pFAK [Y397] [13] = molecular target: T2, pFAK [Y397]; assay: PK/PD of pFAK [Y397] inhibition in xenograft tumors; assay type: in vivo, mouse
Procedure, shortened: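 TOV21G cells were implanted subcutaneously in athymic nude mice and grown to a standardized size. Mice got a single gavage dose of test compound (40–120 mg/kg in 20 % Trappsol) or vehicle. From 2 to 24 h later, tumor pFAK [Y397] was measured by ELISA alongside plasma drug levels. Time points were 4, 8 and 24 h after 80 or 120 mg/kg.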

MDA-MB-361 breast tumors = assay: Tumor growth inhibition, MDA-MB-361 xenografts in mice; assay type: in vivo, mouse
Procedure, shortened: as §1

[14] = Tolerability in xenograft-bearing athymic nude mice; assay type: in vivo, mouse; conditions: 20–120 mg/kg daily for 3 weeks
Procedure, shortened: as §1

[15] = Tolerability / maximum tolerated dose in RIP-Tag2 mice; assay type: in vivo
pFAK [Y397] [16] = molecular target: T3, pFAK [Y397] (Mus musculus, UniProt P34152); assay: pFAK [Y397] ELISA in RIP-Tag2 tumors; assay type: in vivo; conditions: 4 h after a single 40-mg/kg dose
T3 sequence (P34152 whole entry, the tested form may be a part): as the sequence (P34152 whole entry) above
Procedure, shortened: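 14-week-old RIP-Tag2 mice received no treatment, one 40 mg/kg dose of test compound, or 20 % Trappsol, 4 or 8 h before sampling. Mice were perfused with PBS, and tumors were removed and frozen. Total FAK and pFAK [Y397] were measured by ELISA, with pancreas of RIP-Tag2-negative littermates as control; n = 4–12 per group.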

pFAK [Y397] [17] = molecular target: T3, pFAK [Y397]; assay: pFAK [Y397] immunohistochemistry in RIP-Tag2 liver and tumors; assay type: in vivo; conditions: 2 h after one 20-mg/kg dose
pFAK [Y861] = pFAK [Y861] (Mus musculus, UniProt P34152); assay: pFAK [Y861] immunohistochemistry in RIP-Tag2 liver and tumors; assay type: in vivo; conditions: for reduction of pFAK [Y861] staining in liver sinusoids: RIP-Tag2 mice
Sequence of pFAK [Y861] (P34152 whole entry, the tested form may be a part): as the sequence (P34152 whole entry) above
Procedure, shortened: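 RIP-Tag2 mice got one 20 mg/kg dose of test compound or 20 % Trappsol. pFAK [Y861] immunofluorescence was examined in liver sinusoids and tumors at 6 time points from 1 to 24 h (n = 4 mice per time point). Tissues were perfusion-fixed with 1 % PFA and frozen sections were stained; the time course gave a tissue half-life of inhibition.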

[18] = tested on: liver metastases of pancreatic neuroendocrine tumors; assay: Liver metastasis in RIP-Tag2 mice; assay type: in vivo, mouse
Procedure, shortened: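 RIP-Tag2 transgenic mice (C57BL/6 background) were treated for 3 weeks from age 14 weeks with vehicle (20 % Trappsol daily), test compound 20 mg/kg daily, anti-VEGFR-2 antibody DC101 1 mg ip twice weekly, or both. At 17 weeks, visible liver metastases were scored at autopsy. Micrometastases (≥2 adjacent SV40 T-antigen-positive cells) were counted and sized in two 80-μm liver sections per mouse; n = 19–24 per group.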

Aurora kinase A = Aurora kinase A (Homo sapiens, UniProt O14965)
Sequence of Aurora kinase A (O14965 whole entry): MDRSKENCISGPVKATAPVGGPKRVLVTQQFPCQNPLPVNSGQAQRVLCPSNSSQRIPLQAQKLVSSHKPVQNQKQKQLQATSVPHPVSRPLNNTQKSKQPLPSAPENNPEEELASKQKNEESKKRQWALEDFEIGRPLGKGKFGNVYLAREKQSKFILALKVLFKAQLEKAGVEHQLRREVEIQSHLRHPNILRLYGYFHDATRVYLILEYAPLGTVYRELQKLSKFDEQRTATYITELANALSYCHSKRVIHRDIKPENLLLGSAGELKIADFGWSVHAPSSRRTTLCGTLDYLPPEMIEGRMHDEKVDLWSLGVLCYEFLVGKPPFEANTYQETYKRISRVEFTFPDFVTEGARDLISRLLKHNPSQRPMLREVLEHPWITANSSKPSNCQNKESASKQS

Aurora kinase B = Aurora kinase B (Homo sapiens, UniProt Q96GD4)
Sequence of Aurora kinase B (Q96GD4 whole entry): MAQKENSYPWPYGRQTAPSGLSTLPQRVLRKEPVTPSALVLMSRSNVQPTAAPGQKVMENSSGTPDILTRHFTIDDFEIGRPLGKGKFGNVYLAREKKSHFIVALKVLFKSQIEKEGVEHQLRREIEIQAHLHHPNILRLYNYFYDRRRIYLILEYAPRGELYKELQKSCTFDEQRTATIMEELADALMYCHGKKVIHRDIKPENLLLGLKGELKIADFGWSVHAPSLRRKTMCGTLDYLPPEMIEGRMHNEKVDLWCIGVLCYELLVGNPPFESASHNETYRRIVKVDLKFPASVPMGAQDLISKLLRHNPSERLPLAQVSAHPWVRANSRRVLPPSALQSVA

KDR = KDR (Homo sapiens, UniProt P35968)
TOV21G cells [19] = conditions: read-out: EC50 inhibition of proliferation, 3-D culture, 7 days
IGROV1 cells [20] = conditions: read-out: EC50 inhibition of proliferation, 3-D culture, 7 days
[21] = tested on: eight human tumor cell lines; conditions: read-out: EC50 inhibition of proliferation in 3-D culture
TOV21G tumors [22] = assay: OXA-11 with cisplatin in TOV21G tumors in nude mice; assay type: in vivo; conditions: cisplatin given alone, 5 mg/kg
[23] = cellular mechanistic IC50, TOV21G cells
[24] = TOV21G xenografts, 120 mg/kg daily

SMILES: CCOP(=O)(Cc1ccc(Nc2ncc(C(F)(F)F)c(Nc3ccc([C@H]4CC[C@H](N5CCN(C)CC5)CC4)c4c3C(=O)N(C)C4)n2)c(OC)c1)OCC [OXA-11, diethyl (3-methoxy-4-{ [4-({2-methyl-7-[trans-4-(4-methylpiperazin-1-yl)cyclo-hexyl]-3-oxo-2,3-dihydro-1H-isoindol-4-yl}amino)-5-(tri-fluoromethyl)pyrimidin-2-yl]amino}benzyl) phosphonate]
- IC50 (FAK [1]): 0.0012 nM
- inhibition of kinase in biochemical specificity screening (FAK [2]): more than 50%
- Fold selectivity for FAK (FAK) (FAK [3]): 1×
- Fold selectivity for FAK over PYK2 (PYK2; cell lysates): 8×
- selectivity for FAK over PYK2 (PYK2; [23]): eightfold
- IC50 (PYK2; read-out: OXA-11 IC50 (nM), PYK2, cellular mechanistic, cell lysates): 80 nM
- Fold selectivity for FAK over Insulin receptor (Insulin receptor; cell lysates): >1000×
- selectivity for FAK over insulin receptor (IR, INSR) (Insulin receptor; [23]): > 1000 fold
- IC50 (Insulin receptor; read-out: OXA-11 IC50 (nM), Insulin receptor, cellular mechanistic, cell lysates): > 10000 nM
- Fold selectivity for FAK over SRC (SRC; cell lysates): >1000×
- selectivity for FAK over SRC (SRC; [23]): > 1000 fold
- IC50 (SRC; read-out: OXA-11 IC50 (nM), SRC, cellular mechanistic, cell lysates): > 10000 nM
- IC50 (FAK [4]): 8 nM
- IC50 (FAK [5]): 18 nM
- IC50 (FAK [6]): 20 nM
- IC50 (FAK [7]): 32 nM
- IC50 (FAK [8]): 84 nM
- IC50 (pFAK [Y397] [9]): 0.8 nM
- EC50 (TOV21G cells [10]): 31 nM
- EC50 (IGROV1 cells [11]): 0.5 nM
- inhibition of tumor growth (TOV21G tumors [12]; [24]): 77%
- reduction in size of TOV21G tumors (TOV21G tumors [12]; nude mice, 20–120 mg/kg daily for 3 weeks): 22–67%
- reduction of pFAK [Y397] at 24 h (pFAK [Y397] [13]; TOV21G tumors, single dose 80 or 120 mg/kg, plasma levels back to baseline): approximately 25%
- suppression of pFAK [Y397] (pFAK [Y397] [13]; [24]): 61%
- EC50 (pFAK [Y397] [13]; read-out: pharmacodynamic EC50 of pFAK [Y397] inhibition, total OXA-11, TOV21G tumors in mice, 4, 8 and 24 h): 102 nM
- inhibition of MDA-MB-361 tumor growth over 3 weeks (MDA-MB-361 breast tumors; higher daily dose (120 mg/kg)): 95%
- inhibition of MDA-MB-361 tumor growth over 3 weeks (MDA-MB-361 breast tumors; lower daily dose (40 mg/kg)): 60%
- dose-limiting toxicity [14]: No dose-limiting toxicity
- tolerability ([15]; 40 or 60 mg/kg daily for at least 3 weeks): well tolerated
- maximum tolerated dose ([15]; OXA-11 given with DC101): 20 mg/kg
- tolerable dosing ([15]; daily): 20 to 60 mg/kg
- pFAK [Y397] activity in RIP-Tag2 tumors (pFAK [Y397] [16]): significantly reduced
- staining for pFAK [Y397] in RIP-Tag2 tumors (pFAK [Y397] [17]): reduced to nearly undetectable levels
- pFAK [Y397] immunofluorescence in liver sinusoids, less than baseline (pFAK [Y397] [17]; RIP-Tag2 mice): 86%
- staining for pFAK [Y861] in RIP-Tag2 tumors (pFAK [Y861]; 2 h after one 20-mg/kg dose): reduced to nearly undetectable levels
- tissue half-life of OXA-11 inhibition of pFAK [Y861] (pFAK [Y861]; RIP-Tag2 liver sinusoids, single dose 20 mg/kg): about 4 h
- reduction of pFAK [Y861] staining in liver sinusoids (pFAK [Y861]; 1 h after single dose 20 mg/kg): 79%
- reduction of pFAK [Y861] staining in liver sinusoids (pFAK [Y861]; 4 h after single dose 20 mg/kg): 57%
- reduction of pFAK [Y861] staining in liver sinusoids (pFAK [Y861]; 6 h after single dose 20 mg/kg): 35%
- mice with liver metastases visible at autopsy ([18]; 17-week old RIP-Tag2 mice after treatment for 3 weeks): 10%
- size of liver micrometastases ([18]; RIP-Tag2 mice, 3 weeks treatment): about the same as in the vehicle group
- Fold selectivity for FAK over RSK1/2 (RSK1/2; cell lysates): 26×
- selectivity for FAK over RSK1/2 (RSK1/2; [23]): 26 fold
- IC50 (RSK1/2; read-out: OXA-11 IC50 (nM), RSK1/2, cellular mechanistic, cell lysates): 260 nM
- Fold selectivity for FAK over Aurora kinase A (Aurora kinase A; cell lysates): >1000×
- selectivity for FAK over aurora kinase A (AURKA) (Aurora kinase A; [23]): > 1000 fold
- IC50 (Aurora kinase A; read-out: OXA-11 IC50 (nM), Aurora kinase A, cellular mechanistic, cell lysates): > 10000 nM
- Fold selectivity for FAK over Aurora kinase B (Aurora kinase B; cell lysates): >1000×
- selectivity for FAK over aurora kinase B (AURKB) (Aurora kinase B; [23]): > 1000 fold
- IC50 (Aurora kinase B; read-out: OXA-11 IC50 (nM), Aurora kinase B, cellular mechanistic, cell lysates): > 10000 nM
- Fold selectivity for FAK over KDR (KDR; cell lysates): >1000×
- selectivity for FAK over KDR (VEGFR-2, FLK1) (KDR; [23]): > 1000 fold
- IC50 (KDR; read-out: OXA-11 IC50 (nM), KDR, cellular mechanistic, cell lysates): > 10000 nM
- EC50 (TOV21G cells [19]): 9 nM
- EC50 (IGROV1 cells [20]): 0.3 nM
- EC50 ([21]; TOV21G, OVCAR3, OVCAR5 and IGROV1 cells (high baseline pFAK [Y397])): 0.3 to 14.5 nM
- EC50 ([21]; four other cell lines with lower baseline pFAK [Y397]): > 100 nM

SMILES: N.N.[Cl][Pt][Cl] [cisplatin]
- effect on pFAK [Y397] in TOV21G-cell tumors (TOV21G tumors [22]): increased pFAK [Y397]
